According to publication PMC10938441 (ACS Omega, 2024):

Tests used:
[1] = Cytotoxicity, methylene blue staining in Calu-3 cells; format: cell-based; conditions: human, Calu-3 cell monolayers
In short: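 Calu-3 monolayers (2 × 10^4 cells/well) exposed to test compound at several concentrations for 72 h at 37 °C, 5% CO2, triplicate per concentration. Cells PBS-washed, then fixed and stained 1 h at 37 °C with HBSS + 1.25% glutaraldehyde + 0.6% methylene blue. Rinsed with water; dye eluted 15 min at room temperature (50% ethanol, 49% PBS, 1% acetic acid); A660 read. CC50 fitted from % viability vs log concentration.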

[2] = Cytotoxicity, MTT reduction assay in HepG2 cells; format: cell-based; conditions: human, HepG2 cells, CC50 (HepG2)
In short: (§1)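 HepG2 cells grown at 37 °C, 5% CO2 in DMEM with streptomycin (40 mg/L) and 10% heat-inactivated FBS. Seeded at 1 × 10^3 cells/well, then exposed to serial dilutions of test compound for 72 h, each concentration in triplicate. MTT added for 4 h; formazan dissolved in isopropanol, read at OD570. Viability expressed as % of vehicle control; CC50 fitted from % viability vs log concentration.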

[3] = tested on: SARS-CoV-2; format: cell-based, SARS-CoV-2 B.1 lineage; conditions: correlation between anti-SARS-CoV-2 activity (EC50) and HepG2 cytotoxicity (CC50)
[4] = tested on: HepG2 cell lines; assay: Cytotoxicity, MTT reduction assay in HepG2 cells; format: cell-based; conditions: read-out: CC50 (HepG2), 72 h
In short: as §1

Compound | CC50 at 72 h [1] [µM] | CC50 at 72 h [2] [µM] | selectivity index [3] | CC50 [4] [µM]
Cc1c(-c2ccc(-c3ccccc3F)cc2)nc2ccc(F)cc2c1C(=O)O [brequinar] | 48 ± 2 | 17 ± 4 | – | –
CC(C)=CCC1=C(O)C(=O)c2ccccc2C1=O [lapachol] | 67 ± 2 | 71 ± 9 | 47 ± 7 | –
C/C(O)=C(\C#N)C(=O)Nc1ccc(C(F)(F)F)cc1 [teriflunomide] | 59 ± 2 | 164 | – | 160 ± 20
